Screening results (PubChem BioAssay)
Compounds with a hit are over-represented: about 4.1% of the library has one in this group of screens.
XBP1 UPR activ: adaptive UPR (XBP1) activation. CHO-XBP1 luciferase reporter, IRE1-XBP1 UPR activation, luminescence; percent of tunicamycin response, DMSO as zero. activation, % at 20 µM. actives 0.33% (n = 330,000). AID 463104;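 active means versus positive control, 20 µM dose yields 30% or more activation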
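Material: CHO-XBP1 cells stably carrying IRE1-XBP1-driven luciferase reporter | Medium: F12 with 10% serum | Compound dosing: 20 µM single concentration, DMSO 1% | Incubation: Overnight seeding at 37 °C, 6 h compound treatment at 37 °C | Detection: Steady-Glo luminescence read | Read-out basis: % activation of reporter signal versus tunicamycin and DMSO controls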
Mdm2 MdmX PPI: disrupts the human Mdm2-MdmX interaction; SaOS-2 split-luciferase Mdm2/MdmX complementation, luminescence; inhibition, % at 8 µM; actives 3% (n = 330,000); AID 485346;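 active means inhibition of at least 50% at 8 µM in the primary screen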
UPR CHOP act: apoptotic UPR (CHOP) activation; activation, % at 10 µM; CHO-CHOP luciferase reporter, luminescence; percent of tunicamycin response over DMSO baseline; AID 449763; actives 0.34% (n = 330,000);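 active means at 10 µM dose, activation of 40% or more, normalized to positive control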
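Dosing – one dose, 10 µM in 0.5% DMSO · System – CHO-CHOP cells, stable luciferase reporter of PERK-eIF2a-CHOP signalling · Input – 500 cells/well · Control set – tunicamycin 10 µg/mL final as positive, DMSO-only wells as negative · Timing – 6 h compound treatment, 37 °C · Measure – % activation vs tunicamycin · Technique – luminescence read with Steady-Glo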
UBC13 inh: inhibitors of human UBC13 polyubiquitin chain formation; P61088; TR-FRET; inhibition, % at 20 µM; actives 0.47% (n = 330,000); AID 485273; in the data active means inhibition above about 45%, passing the limit was not always enough
Apaf-1 inh: inhibitors of human Apaf-1 apoptosome; reconstituted apoptosome caspase-3 activity, DEVD-Rh110 fluorescence; actives 0.71% (n = 330,000); inhibition, % at 20 µM; active means inhibition of at least 40% at 20 µM
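Material: reconstituted apoptosome with Apaf-1, cytochrome c, caspase-9, procaspase-3, dATP / Buffer or medium: pH 7.5 Hepes buffer with CHAPS, BSA, DTT / Also added: cytochrome c with DEVD-Rh110 / Schedule: compound with Apaf-1, dATP, procaspase-3 30 min, then 50 min reaction, room temperature / Technique: rhodamine 110 fluorescence at Ex 480/Em 540 nm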
UPR CHOP confirm: confirmation of apoptotic unfolded protein response (CHOP) activators | activation, % at 10 µM | actives 64% (n = 1,000) | shares compounds with UPR CHOP act | CHO-CHOP cells, CHOP-luciferase reporter luminescence; percent of tunicamycin response, DMSO as zero; in the data active means activation above about 33%
XBP1 UPR conf: confirmation of adaptive unfolded protein response (XBP1) activators. shares compounds with XBP1 UPR activ. CHO-XBP1 IRE1-XBP1 luciferase reporter, luminescence. activation, % at 20 µM. actives 63% (n = 1,000);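 active means reporter signal at least 30% of the positive control's activation in two or more of four replicate wells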
Mdm2-MdmX conf: confirmation of human Mdm2/MdmX interaction inhibitors; shares compounds with Mdm2 MdmX PPI; Mdm2-MdmX binding, luminescent assay; inhibition, % at 8 µM; actives 55% (n = 10,000); AID 489028; in the data active means inhibition above about 40%
FLuc counter: counter-screen for Mdm2/MdmX inhibitors: full-length luciferase; inhibition, % at 8 µM; actives 77% (n = 6,200); shares compounds with Mdm2 MdmX PPI; SaOS-2 full-length luciferase counterscreen, luminescence;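 active means mean inhibition at 8 µM reaching about 37%, which flags the compound as non-specific, limit read from the data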;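 further: p53-null SaOS-2 cells with luciferase driven by a doxycycline-inducible promoter; compound on cells about two nights before reading with doxycycline added after day one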
A number is an active result; n = inactive; u = inconclusive; x = no result shown.

SMILES	XBP1 UPR activ	Mdm2 MdmX PPI	UPR CHOP act	UBC13 inh	Apaf-1 inh	UPR CHOP confirm	Mdm2-MdmX conf	FLuc counter	others
Cc1ccc(C(=O)CSc2nc(N)cc(=O)[nH]2)cc1C	n	n	x	n	n	n	x	x
CC1=NOC(=O)/C1=C\c1ccc(-c2cccc(Cl)c2)o1	n	96	115	n	n	190	n	x
COc1cc(/C=C/[N+](=O)[O-])ccc1OC(=O)c1cc2ccccc2oc1=O	n	50.8	119.5	n	n	n	n	x
Nc1c(-c2ccccn2)cnn1-c1nc(-c2ccc(F)cc2)cs1	n	n	n	n	n	x	x	x
CCCCn1c(N)c(N(CCOC)C(=O)CCCc2cccs2)c(=O)[nH]c1=O	n	n	n	n	n	x	x	x
COc1ccc(CCN2C(=NC(=O)C(C)C)SC3CS(=O)(=O)CC32)cc1OC (stereo unspecified)	n	n	n	n	n	x	x	x
CC(C(=O)NCc1ccccc1)N1CCN(c2ccc(F)cc2)CC1 (stereo unspecified)	n	n	n	n	n	x	x	x
Cc1nc(N2CCC(C)CC2)c2c(C)c(C(=O)Nc3cccc(C(F)(F)F)c3)sc2n1	n	n	n	n	n	x	x	x
O=S(=O)(Nc1cccc2cccnc12)c1ccccc1	n	100	368	n	n	58	100	52
C=CCSC(=C(C#N)C#N)c1cc2c([nH]1)CCCC2	n	81.1	43.5	n	n	54.8	n	x
O=C(/C=C/c1ccc2c(c1)OCO2)Nc1nc2ccccc2s1	n	n	n	n	n	x	x	x
COc1ccccc1N=c1oc2c(OC)cccc2cc1C(=O)NCc1ccco1	68.6	50.6	76.1	n	n	66.7	n	x	XBP1 UPR conf=n
CC1(C)CC(=O)C2=C(C1)OC1=C(C(=O)CC(C)(C)C1)C2c1ccc(O)cc1O	n	100	208	n	n	n	83	50
O=C(/C=C/Sc1ccccc1)c1ccccc1	n	52.4	78.9	n	n	98.6	n	x
FC(F)(F)c1nnc2c(Sc3ccc(Cl)cc3)nc3ccccc3n12	59.4	85.1	84.1	u	n	127.1	94.8	n	XBP1 UPR conf=55.3
O=C1c2ccccc2NC(c2cccc(O)c2)N1NS(=O)(=O)c1ccccc1 (stereo unspecified)	n	n	n	n	n	x	x	x
CC(Oc1ccc(C#N)cc1)C(=O)NC1CCCC1 (stereo unspecified)	n	n	n	n	n	x	x	x
CCOC(=O)c1c(CSC(=N)N)n(-c2ccc(C)cc2)c2cc(Br)c(OC(C)=O)cc12	n	91.7	56.1	56.2	45.8	73.3	n	x
Cc1cc(-n2c(C)cc(C(=O)CN3C(=O)C(=O)N(C)C3=O)c2C)no1	n	n	n	n	n	x	x	x
CCn1c(N)[n+](CC(=O)Nc2ccc(SC(F)F)cc2)c2ccccc21	n	n	n	n	n	x	x	x
NC(=O)c1nsc(C(=O)N(CCc2ccccc2)C(C(=O)NC2CCCC2)c2ccco2)c1N (stereo unspecified)	n	n	n	n	n	x	x	x
CC(=O)c1ccc(NC(=O)COC(=O)CCC2CCCC2)cc1	n	n	n	n	n	x	x	x
Oc1ccc(CN2CCc3ccccc3C2)c2cccnc12	n	51	104	n	n	102	78	n
CCOC(=O)c1sc(NC(=S)NC(=O)c2ccccc2)c(C(=O)OCC)c1C	50.7	85.0	51.2	n	n	98.4	n	x	XBP1 UPR conf=114.2
O=C(O)c1ccccc1C(=O)N1CCN(c2cccc(Cl)c2)CC1	n	n	n	n	n	x	x	x
SMILES	XBP1 UPR activ	Mdm2 MdmX PPI	UPR CHOP act	UBC13 inh	Apaf-1 inh	UPR CHOP confirm	Mdm2-MdmX conf	FLuc counter	others
Cc1cc(-n2c(C)cc(C(=O)CCl)c2C)no1	n	79.2	171.2	n	n	262.6	67.4	86.8
CC(C)(C)C(=O)N1CCN(c2ccc(NC(=O)c3ccc([N+](=O)[O-])o3)cc2)CC1	n	53.6	58.5	n	n	86.9	45.5	n
Cc1ccc2nc(-c3ccc(NC(=S)NC(=O)C(C)C)cc3)sc2c1	n	n	n	n	n	x	x	x
COc1ccc(CC2=CC(=O)c3ccccc3C2=O)cc1	n	54.8	187.1	n	49.6	190.9	n	x
C/C(=N\NC(=O)c1ccc2ccccc2c1)c1cccs1	n	n	n	n	n	x	x	x
O=S(=O)(Nc1cccc2cccnc12)c1ccc(S(=O)(=O)N2CCCC2)cc1	n	83	134	n	n	99	53	37
CCOC(=O)c1c(C)oc2c1c(C(c1cccnc1)N1CCOCC1)c(O)c1ccccc12 (stereo unspecified)	n	76	70	n	n	134	n	x
COc1ccc(NS(=O)(=O)c2ccc3ccccc3c2)c2ncccc12	n	92	137	n	n	418	88	37
CC(NC(=O)/C(C#N)=C/c1ccc(Cl)c([N+](=O)[O-])c1)c1ccccc1 (stereo unspecified)	n	99.7	63.4	n	n	n	67.0	n
CCCCc1ccc(NC(=O)CSc2nc(=O)n3cc(C)ccc3n2)cc1	n	n	n	n	n	x	x	x
CCC(=O)Nc1ccc(C(=O)Cn2ncc(Cl)c(Cl)c2=O)cc1	n	86	63	n	n	74	63	43
COc1ccc(-n2c(C)cc(C(=O)CCl)c2C)cc1	42.2	100.3	564.5	n	n	416.8	61.2	49.2	XBP1 UPR conf=30.9
CCOC(=O)C1=C(C)NC(C)=C(C(=O)OC)C1c1cccc([N+](=O)[O-])c1 (stereo unspecified)	n	n	n	n	n	x	x	x
CCOC(=O)c1ccc(NC(=O)c2nc[nH]c2C(=O)NCCCCNC(=O)c2[nH]cnc2C(=O)Nc2ccc(C(=O)OCC)cc2)cc1	n	n	n	n	n	x	x	x
CC(=O)c1cccc(NC(=S)NC2CCCCCCC2)c1	n	n	n	n	n	x	x	x
COc1ccccc1-c1cc(C(F)(F)F)nc(S(=O)(=O)CCCC(=O)N2CCCCC2C)n1 (stereo unspecified)	n	97.0	278.8	n	n	191.6	68.8	n
O=C1C(=O)N(CCN2CCOCC2)C(c2ccccc2F)/C1=C(\O)c1ccc(S(=O)(=O)N2CCOCC2)cc1 (stereo unspecified)	n	n	n	n	n	x	x	x
CCC(C)Sc1cccc(-c2nc3cnccn3c2NC2CCCCC2)c1 (stereo unspecified)	n	n	n	n	n	x	x	x
C=CCc1cc(/C=C2/NC(=O)NC2=O)cc(OCC)c1O	n	n	n	n	n	x	x	x
Cc1ccc(-c2nc(NC(=O)c3nn(C)cc3[N+](=O)[O-])sc2C)cc1	n	79.3	99.6	n	n	59.0	99.7	52.7
COc1ccc(C(C(=O)NC2CCCCC2)N(C(=O)CCl)c2ccc(C)cc2)cc1 (stereo unspecified)	n	98.0	61.7	n	n	n	99.7	53.9
Nc1ccn(CC(=O)NCCc2ccccn2)c(=O)n1	n	n	n	n	n	x	x	x
Cc1cc(C)c2nc(Cl)c(C3NC(=O)c4ccccc4N3)cc2c1 (stereo unspecified)	n	n	n	n	n	x	x	x
